Values after ≈ are worked out from the molar mass of the structure shown. Active and inactive are the calls of the source.
Experiments:
[1] = (§1) Inhibition of NF-kappaB activity in TNF-alpha stimulated human HEK-293/NF-kB-luc cells incubated for 30 mins prior to TNF-alpha challenge for 4 hrs by luciferase reporter gene assay
Summary of the method: (§2)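 HEK293/NF-κB-luc cells were prestained with 2 μM CMFDA for 1 h, reseeded at 4 × 10^4 cells/well overnight in phenol red-free, serum-free DMEM, pretreated 30 min with compound or 0.1% DMSO vehicle, then stimulated with TNF-α 2 ng/mL for 4 h. Lysates were read for firefly luciferase, normalized to CMFDA fluorescence for cell number. Screen at 30 μM; IC50 determined for selected compounds.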

HEK293 = experiment: Growth inhibition of TNF-alpha stimulated human HEK-293/NF-kB-luc cells assessed as cell viability at 30 uM incubated for 30 mins prior to TNF-alpha challenge for 4 hrs by CellTracker Green CMFDA staining; type: cell-based; settings: hek293, 4 h
Summary of the method: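 Cells loaded 1 h with 2 μM CellTracker Green CMFDA in serum-free medium, reseeded at 4 × 10^4 cells/well overnight in phenol red-free, FBS-free DMEM. Pretreated with test compound or vehicle (0.1% DMSO) for 30 min, then TNF-α 2 ng/mL for 4 h. After lysis, CMFDA fluorescence was compared with vehicle-treated cells.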

Homo sapiens [2] = species: Homo sapiens; experiment: Inhibition of NF-kappaB activity in TNF-alpha stimulated human HEK-293/NF-kB-luc cells at 30 uM incubated for 30 mins prior to TNF-alpha challenge for 4 hrs by luciferase reporter gene assay; summary of the method: as §2
Homo sapiens [3] = species: Homo sapiens; experiment: as §1; summary of the method: as §2
[4] = Acute toxicity in po dosed mouse; type: organism-based; settings: in vivo
[5] = Toxicity against brine shrimp; type: organism-based; settings: artemia, in vivo; read-out: LD50 (the source's name)
[6] = Homo sapiens, HEK293, read-out: IC50

| SMILES | IC50 [1, 6] [µM] | inhibition (Homo sapiens [2]) | IC50 [1] | inhibition (Homo sapiens [3]) | Activity (HEK293) | LD50 [4] [mg/kg] | LC50 [5] [µg/mL] |
| --- | --- | --- | --- | --- | --- | --- | --- |
| CC1=CC(=O)[C@@H](O)[C@]2(C)[C@H]3C(=O)[C@H](O)[C@H](C)[C@@H]4CC(=O)O[C@H](C[C@@H]12)[C@]34C | 1.9 | > 50% | – | – | Non-toxic | – | – |
| C[C@H]1[C@H]2OC(=O)[C@@H]1[C@]1(C)C(=O)C=C3[C@H](C)CC(=O)[C@@H](O)[C@]3(C)[C@H]1[C@H]2O | 18.4 | > 50% | – | – | Non-toxic | – | – |
| O=c1ccc2nccc3c4ccc(O)cc4n1c23 | 3.8 | > 50% | – | – | Non-toxic | – | – |
| C=C1[C@@H](O)[C@@]2(O)OC[C@]34[C@H]2[C@@]2(C)[C@H](O)C(=O)C=C(C)[C@@H]2C[C@H]3OC(=O)[C@H](O)[C@@]14O [EURYCOMANONE] | 2.4 | > 50% | – | – | Non-toxic | 50 | 3.5 (≈ 8.57 µM) |
| COc1cc2ccc(=O)oc2c(O)c1OC | – | – | – | inactive | Non-toxic | – | – |
| O=c1ccc2nccc3c4ccc(O[C@@H]5O[C@H](CO)[C@@H](O)[C@H](O)[C@H]5O)cc4n1c23 | – | inactive | – | – | Non-toxic | – | – |
| CC1=CC(=O)[C@@H](O)[C@@]2(C)[C@H]1CC(=O)[C@@]1(C)[C@H]3C(=O)O[C@H]([C@@H]3C)[C@H](O)[C@@H]12 [EURYCOMALACTONE] | 0.5 | > 50% | – | – | Non-toxic | – | – |
| CC1=C[C@H](O)[C@@H](O)[C@@]2(C)[C@H]1CC(=O)[C@@]1(C)[C@H]3C(=O)O[C@H]([C@@H]3C)[C@H](O)[C@@H]12 [EURYCOLACTONE E] | 3.8 | > 50% | – | – | Non-toxic | – | – |
| COc1cc2c3ccnc4ccc(=O)n(c2cc1OC)c43.Cl | 19.5 | > 50% | – | – | Non-toxic | – | – |
| COc1c(O)c2nccc3c4ccccc4n(c1=O)c23 [PICRASIDINE Q] | – | inactive | – | – | Non-toxic | – | – |
| COc1ccc2c3ccnc4ccc(=O)n(c2c1)c43 | 7.4 | > 50% | – | – | Non-toxic | – | – |
| COc1cc(C)c2c(=O)cc(C[C@H](C)O)oc2c1[C@@H]1O[C@H](CO)[C@@H](O)[C@H](O)[C@H]1OC(=O)/C=C/c1ccc(O)cc1 | – | – | – | inactive | – | – | – |
| CC1=CC(=O)[C@@H](O)[C@]2(C)[C@H]3[C@@H](O)[C@@H]4OC(=O)[C@@H]([C@H]4C)[C@]3(C)[C@H](O)C[C@@H]12 | 1.5 | > 50% | – | – | Non-toxic | – | – |
| CC1=CC(=O)[C@@H](O)[C@]2(C)[C@H]3[C@@H](O)[C@H](O)[C@H](C)[C@]4(O)[C@@H](O)C(=O)O[C@H](C[C@@H]12)[C@]34C | 1 | > 50% | – | – | Non-toxic | – | 324 (≈ 816 µM) |
| CC1=CC(=O)[C@@H](O)[C@]2(C)[C@H]3[C@@]4(O)OC[C@@]35[C@@H](C[C@@H]12)OC(=O)[C@H](O)[C@@]5(O)[C@@H](C)[C@H]4O | 0.7 | > 50% | – | – | Non-toxic | – | 10.3 (≈ 25.1 µM) |
| CC1=CC(=O)[C@@H](O)[C@@]2(C)[C@H]1[C@@H](O)[C@H]1OC(=O)C3[C@@H](C)[C@H](O)[C@H](O)[C@H]2[C@]31C (stereo partly drawn) [LONGILACTONE] | 4.7 | > 50% | – | – | Non-toxic | – | 145 (≈ 395 µM) |

Continued, in another order:

| IC50 [1, 6] [µM] | inhibition (Homo sapiens [2]) | IC50 [1] | inhibition (Homo sapiens [3]) | SMILES | Activity (HEK293) | LD50 [4] [mg/kg] | LC50 [5] [µg/mL] |
| --- | --- | --- | --- | --- | --- | --- | --- |
| 1.5 | – | – | – | C=C1C(=O)O[C@@H]2C3O[C@]3(C)CC/C=C(\C)CC[C@@H]12 (stereo partly drawn) | Non-toxic | – | – |
| 29.3 | > 50% | – | – | COC(=O)c1nccc2c1[nH]c1ccccc12 | Non-toxic | – | – |
| – | – | Not Active | – | CC1=CC(=O)[C@@]2(C)C1=CC(=O)[C@]1(C)[C@@H]2[C@@H](O)[C@@H]2OC(=O)[C@H]1[C@H]2C [LAURYCOLACTONE B] | Non-toxic | – | – |
| – | – | – | inactive | CC(=O)O[C@@H](CC[C@@H](OC(C)=O)[C@]1(C)CC[C@H]([C@@](C)(O)CCC=C(C)C)O1)[C@@]1(C)CC[C@H]([C@@](C)(O)CCC=C(C)C)O1 | Non-toxic | – | – |
| – | – | – | inactive | C[C@@H]1CC[C@]2(C(=O)O[C@@H]3O[C@H](CO)[C@@H](O)[C@H](O)[C@H]3O)CC[C@]3(C)C(=CC[C@@H]4[C@@]5(C)CC[C@H](O)[C@@](C)(CO)[C@@H]5CC[C@]43C)[C@@H]2[C@]1(C)O [PEDUNCULOSIDE] | Non-toxic | – | – |
| – | – | Not Active | – | CC1=CC(=O)[C@]2(C)[C@H]3[C@@H](O)[C@@H]4OC(=O)[C@@H]([C@H]4C)[C@]3(C)C(=O)C[C@@H]12 [LAURYCOLACTONE A] | Non-toxic | – | – |
| – | – | – | inactive | COc1cc(C=O)ccc1O | – | – | – |
| – | – | – | inactive | COc1cc(C(=O)O)ccc1O | – | – | – |
| – | – | – | inactive | COc1cc(C(=O)O)cc(OC)c1O | – | – | – |
| – | – | – | inactive | COc1cc2ccc(=O)oc2cc1O [SCOPOLETIN] | Non-toxic | – | – |
| 23.3 | > 50% | – | – | COc1ccc(-c2oc3c(OC)c(OC)c(OC)c(OC)c3c(=O)c2OC)cc1OC [3,5,6,7,8,3',4'-HEPTAMETHOXYFLAVONE] | Non-toxic | – | – |
| – | – | – | inactive | O=C(O)c1ccc(O)c(-c2cc(C(=O)O)ccc2O)c1 | – | – | – |
| 6.2 | > 50% | – | – | CC1=CC(=O)[C@@H](O)[C@@]2(C)C1=CC(=O)[C@]1(C)[C@@H]2[C@@H](O)[C@@H]2OC(=O)[C@H]1[C@H]2C | Non-toxic | – | – |
